Data as given in ChEMBL document CHEMBL1132279, “Axially chiral 1,7-naphthyridine-6-carboxamide derivatives as orally active tachykinin NK(1) receptor antagonists: synthesis, antagonistic activity, and effects on bladder functions” (J Med Chem, 1999).
Values joined by “and” are separate entries in the source; they are usually repeats but may differ in a detail not shown here. Identical values can stand only once.

Key:
Cavia porcellus [1] = experiment: Shut down time of distension induced rhythmic bladder contractions in urethane anesthetized guinea pigs after a intravenous dose of 0.3 mg/kg of the compound; type: functional
How it was run: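 Urethane-anesthetized guinea pigs; saline (39 °C) infused stepwise (0.2 mL) into the bladder via a dome needle until rhythmic isovolumetric contractions appeared. Compound in DMSO (0.05 mL/100 g) given iv at 0.3 mg/kg. Shutdown time (interval between contractions, 30 min cutoff) reported as mean ± SE, compared with the vehicle group mean by Dunnett's test.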

Cavia porcellus [2] = experiment: Inhibition of capsaicin-induced plasma extravasation in guinea pig trachea by peroral administration; type: functional; details: po, read-out: ID50 (the source's name)
How it was run: (§1)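 Male Hartley guinea pigs (n = 5–8) under pentobarbital 35 mg/kg ip. Compound given iv 5 min, or orally 60 min, before iv capsaicin (150 µg/kg) plus Evans blue (20 mg/kg) in ethanol-saline 3:7. After 10 min, animals were perfused with saline and the trachea weighed.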

Cavia porcellus [3] = experiment: Effective dose that increased the bladder volume threshold of urethane anesthetized guinea pigs by 30%; type: functional
How it was run: (§2)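 Urethane-anesthetized guinea pigs; bladder volume threshold read before dosing (mean of last two stable trials as control) and again 10 min after iv injection. Compound in 80% DMSO, 0.1 mL/100 g body weight. Effect given as % rise in volume threshold over predrug value; ED30 is the dose raising threshold by 30%, with 6–12 animals per dose and 95% confidence limits.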

Substance-P receptor = Substance-P receptor (Homo sapiens, UniProt P25103); experiment: Tachykinin receptor 1 antagonistic activity as ability to inhibit [125I]BH-SP binding in human IM-9 cells (lymphoblast cells); type: cell-based
Cavia porcellus [4] = experiment: In vivo inhibition of capsaicin-induced plasma extravasation in the trachea of guinea pigs after intravenous administration; type: functional; how it was run: as §1
Cavia porcellus [5] = experiment: In vivo inhibition of capsaicin-induced plasma extravasation in the trachea of guinea pigs after peroral administration; type: functional; details: po, read-out: ID50 (the source's name); how it was run: as §1
Cavia porcellus [6] = experiment: Increased bladder volume threshold in urethane anesthetized guinea pigs by 30%; type: functional; how it was run: as §2

Sequence of Substance-P receptor (P25103 whole entry): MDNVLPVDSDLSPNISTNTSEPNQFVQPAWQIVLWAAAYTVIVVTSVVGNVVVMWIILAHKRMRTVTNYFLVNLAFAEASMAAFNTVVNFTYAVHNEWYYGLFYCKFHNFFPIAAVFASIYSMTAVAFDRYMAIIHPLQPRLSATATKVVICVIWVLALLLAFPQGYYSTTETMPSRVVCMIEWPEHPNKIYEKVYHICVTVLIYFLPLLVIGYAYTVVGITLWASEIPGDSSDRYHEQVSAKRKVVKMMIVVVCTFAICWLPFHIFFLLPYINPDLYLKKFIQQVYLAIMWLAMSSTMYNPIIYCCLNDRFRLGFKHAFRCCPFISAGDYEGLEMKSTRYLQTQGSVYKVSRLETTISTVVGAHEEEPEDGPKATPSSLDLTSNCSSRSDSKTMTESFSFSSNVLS

IC50 (Substance-P receptor) [nM]	SMILES	Shutdown time (Cavia porcellus [1]) [min]	ED30 (Cavia porcellus [3]) [mg/kg]	ED50 (Cavia porcellus [5]) [mg/kg]	further results
0.85	Cc1ccc(-c2c3n(c(=O)c4ncccc24)CCCN(Cc2cc(C(F)(F)F)cc(C(F)(F)F)c2)C3=O)cc1	10.1	0.37		ED50 (Cavia porcellus [2]): 0.073 mg/kg
	Cc1ccc(-c2c3n(c(=O)c4ncccc24)CC[C@@H](C)CN(Cc2cc(C(F)(F)F)cc(C(F)(F)F)c2)C3=O)cc1 (stereo in doubt; (aS,9R)-8b)				ID50 (Cavia porcellus [4]): 0.026 mg/kg
	Cc1ccc(-c2c3n(c(=O)c4ncccc24)C[C@@H](C)CN(Cc2cc(C(F)(F)F)cc(C(F)(F)F)c2)C3=O)cc1	17.9	0.16	0.033	
	Cc1ccc(-c2c(C(=O)N(C)Cc3cc(C(F)(F)F)cc(C(F)(F)F)c3)n(C)c(=O)c3ncccc23)cc1 [7-METHYL-8-OXO-5-P-TOLYL-7,8-DIHYDRO-[1,7]NAPHTHYRIDINE-6-CARBOXYLIC ACID (3,5-BIS-TRIFLUOROMETHYL-BENZYL)-METHYL-AMIDE (STRUCTURAL MIX)]			0.11	Shutdown time (Cavia porcellus [1]; 0.3 mg/kg): 12.9 min [middle of 4 runs]; ED30 (Cavia porcellus [6]): 0.1 mg/kg
	Cc1ccc(-c2c3n(c(=O)c4ncccc24)CC[C@H](C)CN(Cc2cc(C(F)(F)F)cc(C(F)(F)F)c2)C3=O)cc1 (stereo in doubt; (aS,9S)-8b) [7-(3,5-BIS-TRIFLUOROMETHYL-BENZYL)-9-METHYL-5-P-TOLYL-8,9,10,11-TETRAHYDRO-7H-1,7,11A-TRIAZA-CYCLOOCTA[B]NAPHTHALENE-6,12-DIONE (ATROPISOMERIC MIX)]	6.7			ED50 (Cavia porcellus [4]; Cavia porcellus, Plasma, iv, read-out: ID50 (the source's name)): > 0.3 mg/kg
1.8	Cc1ccc(-c2c3n(c(=O)c4ncccc24)CCCCCN(Cc2cc(C(F)(F)F)cc(C(F)(F)F)c2)C3=O)cc1	17.1	0.086	0.04	
9.5	Cc1ccc(-c2c3n(c(=O)c4ncccc24)C[C@H](C)CN(Cc2cc(C(F)(F)F)cc(C(F)(F)F)c2)C3=O)cc1	5.9			
	Cc1ccc(-c2c3n(c(=O)c4ncccc24)CCCCN(Cc2cc(C(F)(F)F)cc(C(F)(F)F)c2)C3=O)cc1 [7-(3,5-BIS-TRIFLUOROMETHYL-BENZYL)-5-P-TOLYL-8,9,10,11-TETRAHYDRO-7H-1,7,11A-TRIAZA-CYCLOOCTA[B]NAPHTHALENE-6,12-DIONE (ATROPISOMERIC MIX)]		0.066	0.019	Shutdown time (Cavia porcellus [1]; 0.3 mg/kg): 7.4 min and 19.2 min and 15.7 min
	Cc1ccc(-c2c3n(c(=O)c4ncccc24)CC[C@@H](C)CN(Cc2cc(C(F)(F)F)cc(C(F)(F)F)c2)C3=O)cc1 (stereo in doubt; (aR,9R)-8b)	21.8	0.051	0.033	ID50 (Cavia porcellus [4]): 0.0043 mg/kg
2.3	Cc1ccc(-c2c3n(c(=O)c4ncccc24)CCN(Cc2cc(C(F)(F)F)cc(C(F)(F)F)c2)C3=O)cc1				
